Source: ChEMBL document CHEMBL1157864, “Synthesis of some novel 2-substituted-5-[isopropylthiazole] clubbed 1,2,4-triazole and 1,3,4-oxadiazoles as potential antimicrobial and antitubercular agents” (Eur J Med Chem, 2010)
≈ marks a conversion by molar mass, not a printed value.

Each compound was assayed on Staphylococcus aureus (assay: Antimicrobial activity against Staphylococcus aureus ATCC 11632 after 24 hrs by broth microdilution assay). Details: ATCC 11632, 24 h.
Type: functional
In short: (§1)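 Broth dilution MIC. Stock is 10 mg compound in 1 mL DMSO, serially diluted in Mueller–Hinton broth for bacteria or Sabouraud liquid medium for yeasts and mould. Tubes are inoculated at 10⁵ cfu/mL and incubated at 37 °C for 24 h. Controls are medium alone and medium with DMSO at matching dilutions. MIC is the lowest concentration giving complete growth inhibition.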
For `CC(C)c1csc(-c2nnc(-c3ccc([N+](=O)[O-])cc3)o2)n1`, the MIC was 16 µg/mL (≈ 50.6 µM).
For `CC(=O)N1N=C(c2nc(C(C)C)cs2)OC1(C)C`, the MIC was 62.5 µg/mL (≈ 234 µM).
Work on `CC(=O)N1N=C(c2nc(C(C)C)cs2)OC1(C)c1ccccc1` (centres undefined) yielded an MIC of 31.2 µg/mL (≈ 94.9 µM).
With `CC(=O)N1N=C(c2nc(C(C)C)cs2)OC1(C)c1ccc(Cl)cc1` (centres undefined) the MIC was 16 µg/mL (≈ 44 µM).
Compound `Cc1ccc(/C=N/n2c(S)nnc2-c2nc(C(C)C)cs2)cc1` has an MIC of 31.2 µg/mL (≈ 91 µM).
In the case of `CC(C)c1csc(-c2nnc(S)n2/N=C/c2ccccc2Cl)n1`, the MIC is reported as 31.2 µg/mL (≈ 85.9 µM).

What follows are compounds tested on Enterococcus faecalis (assay: Antimicrobial activity against Streptococcus faecalis ATCC 14506 after 24 hrs by broth microdilution assay). Details: ATCC 14506, 24 h.
Type: functional
In short: as §1
With `CC(C)c1csc(-c2nnc(-c3ccc([N+](=O)[O-])cc3)o2)n1` the MIC was 31.2 µg/mL (≈ 98.8 µM).
`CC(=O)N1N=C(c2nc(C(C)C)cs2)OC1(C)C` was tested, and the MIC was 125 µg/mL (≈ 468 µM).
With `CC(=O)N1N=C(c2nc(C(C)C)cs2)OC1(C)c1ccccc1` (centres undefined) the MIC was 31.2 µg/mL (≈ 94.9 µM).
For `CC(=O)N1N=C(c2nc(C(C)C)cs2)OC1(C)c1ccc(Cl)cc1` (centres undefined), the MIC was 62.5 µg/mL (≈ 172 µM).
In the case of `Cc1ccc(/C=N/n2c(S)nnc2-c2nc(C(C)C)cs2)cc1`, the MIC is reported as 125 µg/mL (≈ 364 µM).
`CC(C)c1csc(-c2nnc(S)n2/N=C/c2ccccc2Cl)n1` gave an MIC of 8 µg/mL (≈ 22 µM).

These compounds were tested on Bacillus subtilis (assay: Antimicrobial activity against Bacillus subtilis ATCC 60511 after 24 hrs by broth microdilution assay). Details: ATCC 60511, 24 h.
Type: functional
In short: as §1
`CC(C)c1csc(-c2nnc(-c3ccc([N+](=O)[O-])cc3)o2)n1` gave an MIC of 31.2 µg/mL (≈ 98.8 µM).
`CC(=O)N1N=C(c2nc(C(C)C)cs2)OC1(C)C` was tested, and the MIC was 125 µg/mL (≈ 468 µM).
`CC(=O)N1N=C(c2nc(C(C)C)cs2)OC1(C)c1ccccc1` (centres undefined) was tested, and the MIC was 62.5 µg/mL (≈ 190 µM).
Compound `CC(=O)N1N=C(c2nc(C(C)C)cs2)OC1(C)c1ccc(Cl)cc1` (centres undefined) has an MIC of 31.2 µg/mL (≈ 85.9 µM).
`Cc1ccc(/C=N/n2c(S)nnc2-c2nc(C(C)C)cs2)cc1` gave an MIC of 31.2 µg/mL (≈ 91 µM).
With `CC(C)c1csc(-c2nnc(S)n2/N=C/c2ccccc2Cl)n1` the MIC was 4 µg/mL (≈ 11 µM).

What follows are compounds tested on Klebsiella pneumoniae (assay: Antimicrobial activity against Klebsiella pneumoniae ATCC 10031 after 24 hrs by broth microdilution assay). Details: ATCC 10031, 24 h.
Type: functional
In short: as §1
For `CC(C)c1csc(-c2nnc(-c3ccc([N+](=O)[O-])cc3)o2)n1`, the MIC was 62.5 µg/mL (≈ 198 µM).
`CC(=O)N1N=C(c2nc(C(C)C)cs2)OC1(C)C` was tested, and the MIC was 125 µg/mL (≈ 468 µM).
Work on `CC(=O)N1N=C(c2nc(C(C)C)cs2)OC1(C)c1ccccc1` (centres undefined) yielded an MIC of 62.5 µg/mL (≈ 190 µM).
`CC(=O)N1N=C(c2nc(C(C)C)cs2)OC1(C)c1ccc(Cl)cc1` (centres undefined) gave an MIC of 8 µg/mL (≈ 22 µM).
For `Cc1ccc(/C=N/n2c(S)nnc2-c2nc(C(C)C)cs2)cc1`, the MIC was 125 µg/mL (≈ 364 µM).
In the case of `CC(C)c1csc(-c2nnc(S)n2/N=C/c2ccccc2Cl)n1`, the MIC is reported as 8 µg/mL (≈ 22 µM).

Each compound was assayed on Escherichia coli (assay: Antimicrobial activity against Escherichia coli ATCC 10536 after 24 hrs by broth microdilution assay). Details: ATCC 10536, 24 h.
Type: functional
In short: as §1
`CC(C)c1csc(-c2nnc(-c3ccc([N+](=O)[O-])cc3)o2)n1` showed an MIC of 125 µg/mL (≈ 395 µM).
For `CC(=O)N1N=C(c2nc(C(C)C)cs2)OC1(C)C`, the MIC was 125 µg/mL (≈ 468 µM).
`CC(=O)N1N=C(c2nc(C(C)C)cs2)OC1(C)c1ccccc1` (centres undefined) showed an MIC of 62.5 µg/mL (≈ 190 µM).
Work on `CC(=O)N1N=C(c2nc(C(C)C)cs2)OC1(C)c1ccc(Cl)cc1` (centres undefined) yielded an MIC of 8 µg/mL (≈ 22 µM).
Work on `Cc1ccc(/C=N/n2c(S)nnc2-c2nc(C(C)C)cs2)cc1` yielded an MIC of 125 µg/mL (≈ 364 µM).
`CC(C)c1csc(-c2nnc(S)n2/N=C/c2ccccc2Cl)n1` showed an MIC of 62.5 µg/mL (≈ 172 µM).

What follows are compounds tested on Pseudomonas aeruginosa (assay: Antimicrobial activity against Pseudomonas aeruginosa ATCC 10145 after 24 hrs by broth microdilution assay). Details: ATCC 10145, 24 h.
Type: functional
In short: as §1
`CC(C)c1csc(-c2nnc(-c3ccc([N+](=O)[O-])cc3)o2)n1` was tested, and the MIC was 31.2 µg/mL (≈ 98.8 µM).
Compound `CC(=O)N1N=C(c2nc(C(C)C)cs2)OC1(C)C` has an MIC of 125 µg/mL (≈ 468 µM).
Compound `CC(=O)N1N=C(c2nc(C(C)C)cs2)OC1(C)c1ccccc1` (centres undefined) has an MIC of 31.2 µg/mL (≈ 94.9 µM).
Work on `CC(=O)N1N=C(c2nc(C(C)C)cs2)OC1(C)c1ccc(Cl)cc1` (centres undefined) yielded an MIC of 8 µg/mL (≈ 22 µM).
Compound `Cc1ccc(/C=N/n2c(S)nnc2-c2nc(C(C)C)cs2)cc1` has an MIC of 31.2 µg/mL (≈ 91 µM).
`CC(C)c1csc(-c2nnc(S)n2/N=C/c2ccccc2Cl)n1` was tested, and the MIC was 16 µg/mL (≈ 44 µM).

What follows are compounds tested on Saccharomyces cerevisiae (assay: Antimicrobial activity against Saccharomyces cerevisiae ATCC 9763 after 24 hrs by broth microdilution assay). Details: ATCC 9763, 24 h.
Type: functional
In short: as §1
In the case of `CC(C)c1csc(-c2nnc(-c3ccc([N+](=O)[O-])cc3)o2)n1`, the MIC is reported as 16 µg/mL (≈ 50.6 µM).
For `CC(=O)N1N=C(c2nc(C(C)C)cs2)OC1(C)C`, the MIC was 62.5 µg/mL (≈ 234 µM).
For `CC(=O)N1N=C(c2nc(C(C)C)cs2)OC1(C)c1ccccc1` (centres undefined), the MIC was 125 µg/mL (≈ 379 µM).
Work on `CC(=O)N1N=C(c2nc(C(C)C)cs2)OC1(C)c1ccc(Cl)cc1` (centres undefined) yielded an MIC of 62.5 µg/mL (≈ 172 µM).
In the case of `Cc1ccc(/C=N/n2c(S)nnc2-c2nc(C(C)C)cs2)cc1`, the MIC is reported as 31.2 µg/mL (≈ 91 µM).
Work on `CC(C)c1csc(-c2nnc(S)n2/N=C/c2ccccc2Cl)n1` yielded an MIC of 31.2 µg/mL (≈ 85.9 µM).

These compounds were tested on Candida tropicalis (assay: Antimicrobial activity against Candida tropicalis ATCC 1369 after 24 hrs by broth microdilution assay). Details: ATCC 1369, 24 h.
Type: functional
In short: as §1
`CC(C)c1csc(-c2nnc(-c3ccc([N+](=O)[O-])cc3)o2)n1` showed an MIC of 16 µg/mL (≈ 50.6 µM).
In the case of `CC(=O)N1N=C(c2nc(C(C)C)cs2)OC1(C)C`, the MIC is reported as 62.5 µg/mL (≈ 234 µM).
`CC(=O)N1N=C(c2nc(C(C)C)cs2)OC1(C)c1ccccc1` (centres undefined) showed an MIC of 31.2 µg/mL (≈ 94.9 µM).
For `CC(=O)N1N=C(c2nc(C(C)C)cs2)OC1(C)c1ccc(Cl)cc1` (centres undefined), the MIC was 31.2 µg/mL (≈ 85.9 µM).
Compound `Cc1ccc(/C=N/n2c(S)nnc2-c2nc(C(C)C)cs2)cc1` has an MIC of 31.2 µg/mL (≈ 91 µM).
`CC(C)c1csc(-c2nnc(S)n2/N=C/c2ccccc2Cl)n1` showed an MIC of 31.2 µg/mL (≈ 85.9 µM).

The compounds below were run on Aspergillus niger (assay: Antimicrobial activity against Aspergillus niger ATCC 6275 after 24 hrs by broth microdilution assay). Details: ATCC 6275, 24 h.
Type: functional
In short: as §1
Compound `CC(C)c1csc(-c2nnc(-c3ccc([N+](=O)[O-])cc3)o2)n1` has an MIC of 31.2 µg/mL (≈ 98.8 µM).
With `CC(=O)N1N=C(c2nc(C(C)C)cs2)OC1(C)C` the MIC was 62.5 µg/mL (≈ 234 µM).
In the case of `CC(=O)N1N=C(c2nc(C(C)C)cs2)OC1(C)c1ccccc1` (centres undefined), the MIC is reported as 62.5 µg/mL (≈ 190 µM).
`CC(=O)N1N=C(c2nc(C(C)C)cs2)OC1(C)c1ccc(Cl)cc1` (centres undefined) gave an MIC of 62.5 µg/mL (≈ 172 µM).
For `Cc1ccc(/C=N/n2c(S)nnc2-c2nc(C(C)C)cs2)cc1`, the MIC was 16 µg/mL (≈ 46.6 µM).
`CC(C)c1csc(-c2nnc(S)n2/N=C/c2ccccc2Cl)n1` gave an MIC of 16 µg/mL (≈ 44 µM).

These compounds were tested on Mycobacterium tuberculosis (assay: Antimycobacterial activity against Mycobacterium tuberculosis H37Rv after 21 days by broth dilution assay). Details: 504 h.
Type: functional
In short: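 Middlebrook 7H9 broth with 10% albumin-dextrose-catalase and 0.2% glycerol; frozen culture thawed, diluted to 10⁵ cfu/mL and used as inoculum. Compounds taken up in DMSO and diluted twice in broth, 1.3% DMSO final. Incubated at 37 °C. Growth judged by eye against drug-free and inoculum-free controls and isoniazid. MIC is the lowest concentration inhibiting ≥99% of the starting population.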
With `CC(C)c1csc(-c2nnc(-c3ccc([N+](=O)[O-])cc3)o2)n1` the MIC was 62.5 µg/mL (≈ 198 µM).
Compound `CC(=O)N1N=C(c2nc(C(C)C)cs2)OC1(C)C` has an MIC of 125 µg/mL (≈ 468 µM).
Work on `CC(=O)N1N=C(c2nc(C(C)C)cs2)OC1(C)c1ccccc1` (centres undefined) yielded an MIC of 62.5 µg/mL (≈ 190 µM).
`CC(=O)N1N=C(c2nc(C(C)C)cs2)OC1(C)c1ccc(Cl)cc1` (centres undefined) showed an MIC of 16 µg/mL (≈ 44 µM).
`Cc1ccc(/C=N/n2c(S)nnc2-c2nc(C(C)C)cs2)cc1` showed an MIC of 32.5 µg/mL (≈ 94.6 µM).
`CC(C)c1csc(-c2nnc(S)n2/N=C/c2ccccc2Cl)n1` was tested, and the MIC was 4 µg/mL (≈ 11 µM).

What follows are compounds tested on A549 (assay: Cytotoxicity against human A549 cells at 250 uM). Details: a549, 250 µM.
Type: cell-based
In short: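 A549 lung adenocarcinoma cells are grown with fetal bovine serum. Compounds are taken from 10 mM DMSO stocks stored at −20 °C and diluted in culture medium, with treatments at 50–250 µM. Viability is read by MTT assay against untreated cells and a DMSO vehicle control.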
In the case of `CC(C)c1csc(-c2nnc(-c3ccc([N+](=O)[O-])cc3)o2)n1`, the Activity is reported as 50%.
With `CC(=O)N1N=C(c2nc(C(C)C)cs2)OC1(C)c1ccc(Cl)cc1` (centres undefined) the Activity was “Toxic”.
`Cc1ccc(/C=N/n2c(S)nnc2-c2nc(C(C)C)cs2)cc1` showed an Activity of 50%.
In the case of `CC(C)c1csc(-c2nnc(S)n2/N=C/c2ccccc2Cl)n1`, the Activity is reported as 50%.
